Structures are written as SMILES. Out of some 2,500 compounds screened, about 1,200 (48%) were called active.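 Rule for the calls: active = mean activation above the low control average plus 3 SD, as set in the primary screen (cut at about 12% in these data); inactive = the rest.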 So high a share suggests a set chosen from earlier hits. The list shows a part of the results.

The target of the test is Troponin I, cardiac muscle (Homo sapiens) + Troponin T, cardiac muscle (Homo sapiens) + Troponin C, slow skeletal and cardiac muscles (Homo sapiens) (UniProt P19429+P45379+P63316). Briefly: calcium sensitizers of cardiac thin filaments – biochemical, IANBD-TnC fluorescence, triplicate, confirmation (AID 504383).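 Note: 0% = DMSO at 0.472 mM calcium and 100% = DMSO at 2.9 mM calcium.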 The settings on record: IANBD-labeled cardiac RTF, Ca2+ sensitivity fluorescence; at 7.2 µM; active compounds read high; scaled from EC20 to saturating calcium; tested at EC20 calcium, 0.472 mM. The essentials: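 material = labelled regulated thin filaments | probe or stimulus = Ca2+ 0.472 mM, EC20 level | dosing = single nominal compound dose of 7.2 µM | schedule = 15 min at 25 °C | signal = fluorescence intensity of labelled filaments | evaluation = fluorescence gain scaled between EC20 and EC100 calcium controls | benchmarks = low control EC20 calcium, high control EC100 calcium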
On to `COc1ccc2c3c(cccc13)C(=O)CC2`, for which the activation was 18.7% (active).

Regarding `O=C(c1ccc(F)cc1)N1CCN=C1c1ccccc1`, the activation was 9.85% (inactive).

Take `COCCNC(=O)c1c(CS(=O)(=O)c2ccccc2)noc1C(=O)NCc1ccccc1`: the activation is -1.16% (inactive).

As for `CC(C)c1ccc(C2c3[nH]c4ccccc4c3C[C@H]3C(=O)N(c4ccccc4C(=O)N4CCC(C(=O)O)CC4)C(=O)N23)cc1` (stereo partly drawn), the activation is 12% (active).

Regarding `COc1cc2c(cc1OC)CN(Cc1cc(=O)oc3cc(C)c(C)cc13)CC2`, the activation is -0.4% (inactive).

Regarding `Cn1ncc(N=Cc2c(O)ccc3ccccc23)c1C(=O)Nc1cccc(Cl)c1`, the activation is 8.95% (inactive).

Take `N#C/C(=C\C=C\c1ccccc1)c1nc(-c2ccc3c(c2)OCO3)cs1`: the activation is 7.13% (inactive).

As for `CCn1c(SCC(=O)c2ccc(Cl)cc2)nnc1C(C)C`, the activation was 13.2% (active).

In the case of `CCSc1nnc(-c2sc3nnc(-c4ccccc4)c(-c4ccccc4)c3c2N)o1`, the activation was 6.28% (inactive).

In the case of `CC1(C)CC(N2CCCC2)=CC(=[N+]2CCCCC2)C1`, the activation is 16% (active).

On to `Cc1ccc(C)c(C(=O)CSc2n[nH]c(C(C)C)n2)c1`, for which the activation was 128% (active).

Regarding `C#CCN1C(=O)S/C(=C/C=C/c2ccc(N(C)C)cc2)C1=O`, the activation was 9.72% (inactive).

For `Cc1cc([N+](=O)[O-])nn1CC(=O)Nc1c(C)n(C)n(-c2ccccc2)c1=O`, the activation is 8.97% (inactive).

`O=C(CC1CCCC1)N1CCN(S(=O)(=O)c2ccccc2)CC1`: the activation is 3.96% (inactive).

`COc1ccc(Cl)cc1NC(=O)CN(C)C(=O)c1ccc(N2CCCCCC2)c([N+](=O)[O-])c1`: the activation is 59.6% (active).

With `c1ccc2c(c1)CN1CCCC1=N2`, the activation was 3.94% (inactive).

Regarding `O=c1cc(-c2ccccc2)oc2ccc(Br)cc12`, the activation is 6.06% (inactive).

On to `O=C(c1ccc(=O)[nH]c1)N(Cc1ccco1)C1(C(=O)NC2CCCCC2)CCCCC1`, for which the activation was 8.99% (inactive).

As to `COc1ccc(C2C(C(=O)c3ccccc3)N3c4ccccc4C=CC3C2[N+](=O)[O-])cc1` (stereo not drawn), the activation is 47.8% (active).

With `CCOC(=O)c1nc2cc3n(c(CC(C)C)c-2c1C)CC(C)=C3C`, the activation is 1.31% (inactive).

For `COc1cc(/C=C2\CC/C(=C\c3ccc(OCCO)c(OC)c3)C2=O)ccc1OCCO`, the activation is 7.54% (inactive).

Consider `CC(C)(CN1CCc2ccccc2C1)NS(=O)(=O)c1ccc(Cl)cc1`, for which the activation was 2.24% (inactive).

On to `COc1ccc2nc3ccccc3nc2c1NC(=O)c1ccc(Br)cc1`, for which the activation is 139% (active).

`O=C1N(c2ccc(Cl)cc2)C(c2ccccc2)N2CCCN12` (stereo not drawn): the activation was 5.52% (inactive).

Take `CCOc1ccc(-c2ncncc2-c2ccccc2OC)c(O)c1`: the activation was 5.97% (inactive).

Regarding `O=C(COC(=O)c1ccc(O)cc1)Nc1ccc2c(c1)OCCO2`, the activation was 78.5% (active).

For `O=C(c1ccccc1)[C@@H]1[C@@H]2C(=O)N(c3ccc(F)cc3)C(=O)[C@@H]2C2CCCN21` (stereo partly drawn), the activation was 22.7% (active).

`COc1ccc(OC)c(C2=C/C(=C/c3ccccn3)C(=O)O2)c1`: the activation is 6.12% (inactive).

Consider `CC(/C=C/c1ccc(N(C)C)cc1)=N/N=C1/NC(=O)CC(C(=O)Nc2ccc(Cl)cc2)S1` (stereo not drawn), for which the activation was 14.4% (active).

Regarding `O=C(CCC1CCCN(C(=O)C2=CCCC2)C1)N1CCN(c2ccccn2)CC1` (stereo not drawn), the activation was 4.61% (inactive).

On to `CC(=O)Nc1ccc(S(=O)(=O)N2CCN3CCCC3C2)cc1` (stereo not drawn), for which the activation was 6.53% (inactive).

With `COc1ccc(Nc2nc3ccc(C)cc3cc2C#N)c(OC)c1`, the activation is 3.9% (inactive).

For the compound `O=C(C1=NN(c2ccccc2)C2C(=O)N(c3cccc(Cl)c3)C(=O)C12)c1ccccc1` (stereo not drawn), the activation was 35.7% (active).

On to `CCOC(=O)C(C)(C)Sc1nc2c(cnn2-c2ccc(Cl)cc2)c(=O)[nH]1`, for which the activation was 185% (active).

Take `CSCC(C)N1CCC(n2nccc2NC(=O)CCCc2ccccc2)CC1` (stereo not drawn): the activation was 162% (active).

Regarding `O=C(Cn1ncc2c3ccccc3n(Cc3cccc(Cl)c3)c2c1=O)NCC1CCCO1` (stereo not drawn), the activation was 5.86% (inactive).

`Cc1nccc(-c2cccc(N/N=C(\C#N)C(=O)c3ccccc3)c2)n1`: the activation was 6.06% (inactive).

For the compound `COC(=O)c1ccc(OC)c(OC2CCCC2)c1`, the activation was 6.45% (inactive).

In the case of `CCOC(=O)C1=C(C)N(CCCCCC(=O)O)C(=O)NC1c1ccccc1Cl` (stereo not drawn), the activation was 6.32% (inactive).

Turning to `CC1=Nc2ccccc2/C1=C/c1nc(-c2ccc(C)s2)oc1O`, the activation was 7.81% (inactive).

Take `CN(C)c1ccc2nc3c(=O)[nH]c(=O)nc-3n(CC(O)C(O)C(O)CO)c2c1` (stereo not drawn): the activation was 10.2% (inactive).

For the compound `CCOC(=O)Cn1c(=O)c(-c2cc(Br)ccc2N)nc2ccccc21`, the activation was 16.6% (active).

Regarding `C=CCn1c(=O)c(C(=O)NCCNCC)c(O)c2ccccc21`, the activation was 12.4% (active).

Consider `CN(C)c1ccc(/C=C/C(=O)c2ccc3c(c2)OCO3)cc1`, for which the activation was 11% (inactive).

On to `CC(=O)Nc1ccc(S(=O)(=O)Nc2nc3ccccc3nc2Nc2ccc(N)cc2)cc1`, for which the activation was 5.97% (inactive).

For the compound `Cc1cccc(OCCNc2ccc(C(F)(F)F)cc2[N+](=O)[O-])c1`, the activation is 159% (active).

As for `CN1CC=C2C(C#N)=C(N)C(C#N)(C#N)[C@H](c3ccoc3)[C@H]2C1`, the activation was 62.5% (active).

In the case of `CC(C)(Cc1cccc(CC(C)(C)C(=O)O)c1)C(=O)O`, the activation was 12% (active).

Regarding `COc1cc(OC)c(OC)cc1/C=C1\Oc2cc(OCC(=O)N3Cc4ccccc4C[C@H]3C(=O)O)ccc2C1=O`, the activation was 7.71% (inactive).

`O=C(Nc1ccc2c(c1)OCCO2)c1cccc(Cl)c1Cl`: the activation was 77.8% (active).

Regarding `Cc1cccc(CSc2ccc(-c3ccco3)nn2)c1`, the activation was -0.44% (inactive).

In the case of `CCOC(=O)CC(=O)CSc1nc(-c2ccc3c(c2)OCO3)cc(C(F)(F)F)c1C#N`, the activation was 13.6% (active).

For `Cc1ccc(/C=C/C(=O)Nc2cccc3cccnc23)o1`, the activation is 20.6% (active).

Take `CN1Cc2c(N)cccc2C(c2ccccc2)C1` (stereo not drawn): the activation was -1.03% (inactive).

`COc1ccc(C(=O)Nc2cc(C(C)=O)c(/C=C/N(C)C)oc2=O)cc1`: the activation was 30.3% (active).

As for `C#CCSc1nc2[nH]ncc2c(=O)[nH]1`, the activation was 5.4% (inactive).

On to `CN(C)/C=C1\C=C2C(=O)c3ccccc3N2C1=O`, for which the activation is 87.3% (active).

For the compound `CN1CCc2c(sc3nc(SCC(N)=O)n(-c4ccccc4)c(=O)c23)C1`, the activation is 3.18% (inactive).

Take `CN(C)c1ccc(/C=C(\C#N)C(=O)Nc2nc3c(s2)CCN(Cc2ccccc2)C3)cc1`: the activation was 6.43% (inactive).

For the compound `N#CC1=C(N)OC2=C(CC/C2=C\c2ccccc2Cl)C1c1ccccc1Cl` (stereo not drawn), the activation is 317% (active).

For the compound `O=C(O)c1ccc(NC(=S)NC(=O)c2ccc(-c3ccccc3)cc2)cc1`, the activation is 78.4% (active).

For the compound `Nc1nc(SCC(=O)Nc2ccccc2)nc2nc3c(cc12)CCCC3`, the activation was 12.6% (active).

`CCOc1ccc(Cn2nnc(C(=O)NCCc3ccccc3)c2N)cc1`: the activation was 821% (active).

As for `O=C1c2cccc3c(N4CCCCC4)ccc(c23)C(=O)N1c1ccccc1O`, the activation is -0.04% (inactive).

As for `Cc1cc2nc3c(=O)n(CCc4ccccc4)c(=O)[nH]c3nc2cc1N`, the activation is 17.3% (active).

As for `O=C(NCc1ccco1)C1CCC(N2C(=O)C3C4CCC(C4)C3C2=O)CC1` (stereo not drawn), the activation is 6.57% (inactive).

`Cc1ccc2nc(/C(C#N)=C\c3ccc(N4CCOCC4)o3)[nH]c2c1`: the activation was 44.2% (active).

Turning to `CC(C)NC(=O)/C(C#N)=C/c1ccc(N(C)C)o1`, the activation is 7.34% (inactive).

Consider `C[C@@H]1CC=C[C@H]2[C@H]1C(=O)N(Cc1ccccc1)[C@H]2c1ccc(-c2cc3ccccc3s2)cc1F`, for which the activation was 3.06% (inactive).

As for `COc1ccccc1C(=O)n1nc(-c2ccccc2)nc1N`, the activation was 4.84% (inactive).

For the compound `COc1cccc(/C(O)=C/c2nc3ccc(C(=O)NCCc4ccc(Cl)cc4)cc3[nH]c2=O)c1`, the activation was 6.19% (inactive).

Turning to `CC1=CN2C(=N)/C(=C/c3ccc([N+](=O)[O-])o3)C(=O)N=C2S1`, the activation is 14.5% (active).

Consider `CSCC(O)Cn1ncc2ccccc2c1=O` (stereo not drawn), for which the activation was 5.97% (inactive).

`CC1CCN(c2ccc3c(c2)S(=O)(=O)c2cccc(C(=O)NC4CCCCC4)c2C3=O)CC1`: the activation is 1.22% (inactive).

`CCC(=O)Nc1ccc(NC(=S)NC(=O)c2oc3ccccc3c2C)cc1`: the activation was 1.23% (inactive).

Regarding `COc1cccc2c1C(=O)c1c(O)c3c(c(O)c1C2=O)C[C@@](O)(C(=O)CO)C[C@@H]3O[C@H]1C[C@H](N)[C@H](O)[C@H](C)O1`, the activation is 3.66% (inactive).

Consider `CCN(CC(=O)Nc1c(F)cccc1F)C(=O)CNC(=O)COc1ccccc1`, for which the activation is -0.22% (inactive).

Turning to `CCn1c(O)c(/C=N/N=C/c2ccccc2)c2ccc(C3=NNC(=O)CC3)cc21`, the activation is 10.2% (inactive).

Turning to `CCC(=O)N/C(=N/c1nc(C)cc(C)n1)Nc1ccccc1`, the activation is 7.51% (inactive).

As for `CCN1/C(=C/c2ccc3cc(C)ccc3[n+]2CC)Sc2cc(C)ccc21`, the activation was 2.46% (inactive).

Regarding `CCCCN(C(=O)c1ccc([N+](=O)[O-])o1)c1c(N)n(CCCC)c(=O)[nH]c1=O`, the activation is 5.49% (inactive).

In the case of `CSc1nnc(N(CCC#N)CCC#N)s1`, the activation is 35.1% (active).

As to `COC(C(=O)Nc1c(F)cccc1F)c1ccccc1` (stereo not drawn), the activation was 13.6% (active).

As to `Cc1nc2ccccc2n2c(O)c(CC(=O)O)cc12`, the activation is 15.2% (active).

Consider `CCOC(=O)Cn1c(=NC(=O)c2cc(-c3cccs3)nc3ccccc23)sc2cc(S(N)(=O)=O)ccc21`, for which the activation was 1.79% (inactive).

In the case of `CC(C)(C)NCc1cc(Cl)ccc1OCc1cccs1`, the activation was 47% (active).

Regarding `CCN1CCN(C2=CC3=CC(=C(C#N)C#N)CCC3CC2)CC1` (stereo not drawn), the activation was 0.71% (inactive).

With `COc1ccc(CN=C2NC(=O)CC(C(=O)Nc3ccc(F)cc3)S2)cc1` (stereo not drawn), the activation is 10.2% (inactive).

Turning to `O=C(Cc1cccs1)N1CCN(S(=O)(=O)c2cc(Cl)ccc2Cl)CC1`, the activation was 13.5% (active).

Take `COc1ccccc1C(=O)NNC(=O)CCCN1C(=O)/C(=C/c2cccs2)SC1=S`: the activation was 1.62% (inactive).

Consider `Cc1nc(Cl)c2c(n1)NC1=C(O2)C(=O)CCC1`, for which the activation was 10.5% (inactive).

For the compound `COc1cc(/C=C(\C#N)c2nc3ccccc3s2)ccc1OCC(=O)Nc1ccccc1`, the activation was 92.9% (active).

Take `CCCS(=O)(=O)N1CCC(C(=O)NCCCN2CCC(Cc3ccccc3)CC2)CC1`: the activation was 6.98% (inactive).

Consider `CC1(C)CC(CC(=O)Nc2nccs2)(c2ccccc2)CCO1` (stereo not drawn), for which the activation is 604% (active).

Regarding `CCN1C(=O)/C(=C/c2ccc(N3CCCC3)cc2)NC1=S`, the activation was 7.36% (inactive).

As to `COc1ccc2c(CC(=O)N[C@@H](Cc3c[nH]c4ccccc34)C(=O)O)cc(=O)oc2c1`, the activation is 16.7% (active).

Consider `COc1ccc(OC)c(/C=C2/Sc3ccccc3C2=O)c1`, for which the activation was 5.85% (inactive).

Turning to `Cc1nn(C)c(NC(=O)c2ccccc2Cl)c1Cl`, the activation is 59.1% (active).

For the compound `COc1cc(/C=C2/SC(=S)N(CCC(=O)Nc3ccccc3)C2=O)cc(OC)c1OC`, the activation is 1.16% (inactive).

Turning to `O=C(NCc1cccc(C(F)(F)F)c1)c1cccc(S(=O)(=O)NCc2ccccc2)c1`, the activation is 7.34% (inactive).

As for `Cn1c(=O)c2c(nc(NCCNC(=O)c3ccco3)n2Cc2ccccc2Cl)n(C)c1=O`, the activation was 7.43% (inactive).

As to `COc1cc(C2C=C(c3cccs3)Nc3ncnn32)cc(OC)c1OC` (stereo not drawn), the activation is 12.2% (active).

As for `C/C(=N/NC(=O)Nc1ccccc1)c1ccc(C)cc1`, the activation is 9.45% (inactive).
